Assay results: ChEMBL document CHEMBL1144721, “Bioactive triterpene saponins from the roots of Phytolacca americana” (J Nat Prod, 2008)

Tests used:
[1] = system: WI-38 VA13; assay: Cytotoxicity against human VA13 cells; format: functional, cell-based
Summary of the method: (§1)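 IC50 values are the mean of duplicate determinations.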

[2] = molecular target: T1, ATP-dependent translocase ABCB1 (Homo sapiens, UniProt P08183); assay: Inhibition of P-glycoprotein-mediated multidrug resistance in human 2780AD cells assessed as calcein accumulation at 25 ug/mL relative to control; format: cell-based; parameters: scale not given: the % may be the effect or the level left; settings: a2780 adr
T1 sequence (P08183 whole entry): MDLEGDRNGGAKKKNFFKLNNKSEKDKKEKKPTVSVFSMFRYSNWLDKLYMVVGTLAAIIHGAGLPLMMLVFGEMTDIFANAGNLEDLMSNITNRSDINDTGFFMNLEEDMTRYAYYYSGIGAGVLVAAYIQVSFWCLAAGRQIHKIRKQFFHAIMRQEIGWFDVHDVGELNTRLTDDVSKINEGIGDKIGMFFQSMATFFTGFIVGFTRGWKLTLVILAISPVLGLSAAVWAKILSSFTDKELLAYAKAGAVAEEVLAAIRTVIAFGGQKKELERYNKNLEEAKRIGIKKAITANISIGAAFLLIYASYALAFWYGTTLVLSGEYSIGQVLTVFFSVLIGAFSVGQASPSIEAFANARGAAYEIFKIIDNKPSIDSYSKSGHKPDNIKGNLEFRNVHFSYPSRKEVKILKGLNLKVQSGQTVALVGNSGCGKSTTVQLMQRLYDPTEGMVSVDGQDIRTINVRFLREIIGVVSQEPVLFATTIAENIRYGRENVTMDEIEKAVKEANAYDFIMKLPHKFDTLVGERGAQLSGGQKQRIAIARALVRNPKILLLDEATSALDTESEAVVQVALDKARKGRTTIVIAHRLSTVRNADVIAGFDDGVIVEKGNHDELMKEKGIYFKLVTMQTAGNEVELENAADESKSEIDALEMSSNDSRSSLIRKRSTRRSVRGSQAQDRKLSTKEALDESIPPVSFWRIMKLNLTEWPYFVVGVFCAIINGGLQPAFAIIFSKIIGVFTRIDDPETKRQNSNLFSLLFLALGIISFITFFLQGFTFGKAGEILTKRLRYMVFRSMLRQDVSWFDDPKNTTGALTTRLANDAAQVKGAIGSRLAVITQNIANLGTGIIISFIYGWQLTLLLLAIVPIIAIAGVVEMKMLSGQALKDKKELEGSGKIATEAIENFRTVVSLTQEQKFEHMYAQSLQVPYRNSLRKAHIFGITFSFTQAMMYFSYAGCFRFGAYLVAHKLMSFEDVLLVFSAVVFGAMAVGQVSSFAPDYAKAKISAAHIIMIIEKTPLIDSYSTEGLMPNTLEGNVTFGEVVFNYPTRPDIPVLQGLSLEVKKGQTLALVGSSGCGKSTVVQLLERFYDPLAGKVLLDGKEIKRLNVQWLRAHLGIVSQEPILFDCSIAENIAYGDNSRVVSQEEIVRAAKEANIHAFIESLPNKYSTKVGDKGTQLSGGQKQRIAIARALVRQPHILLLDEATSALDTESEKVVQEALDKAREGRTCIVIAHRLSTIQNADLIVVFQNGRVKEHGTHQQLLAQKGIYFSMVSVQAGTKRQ
Summary of the method: (§2)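 Multidrug-resistant human ovarian cancer 2780AD cells exposed to compound at 0.25, 2.5 or 25 μg/mL. Intracellular calcein accumulation measured and expressed as the amount relative to an untreated control (% of control).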

[3] = molecular target: T1, ATP-dependent translocase ABCB1; assay: Inhibition of P-glycoprotein-mediated multidrug resistance in human 2780AD cells assessed as calcein accumulation at 2.5 ug/mL relative to control; format: cell-based; parameters: scale not given: the % may be the effect or the level left; settings: a2780 adr; summary of the method: as §2
[4] = system: HepG2; assay: Cytotoxicity against human HepG2 cells; format: functional, cell-based; summary of the method: as §1
[5] = system: A549; assay: Antiinflammatory activity against human A549 cells assessed as inhibition of IL-1-alpha-induced ICAM1 expression after 6 hrs
[6] = molecular target: T1, ATP-dependent translocase ABCB1; assay: Inhibition of P-glycoprotein-mediated multidrug resistance in human 2780AD cells assessed as calcein accumulation at 0.25 ug/mL relative to control; format: cell-based; parameters: scale not given: the % may be the effect or the level left; settings: a2780 adr; summary of the method: as §2
[7] = system: WI-38; assay: Cytotoxicity against human WI38 cells; format: functional, cell-based; summary of the method: as §1
[8] = system: A549; assay: Cell viability of human A549 cells after 24 hrs by MTT assay; format: functional
Summary of the method: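 A549 cells incubated with serial dilutions of compound for 24 h. Viability (%) measured by MTT assay and used to derive IC50. Triplicate cultures.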

| Activity [2] [%] | Activity [3] [%] | Activity [6] [%] | SMILES | IC50 [1] [µM] | IC50 [4] [µM] | Activity [5] [µM] | IC50 [7] [µM] | Activity [8] [µM] |
| --- | --- | --- | --- | --- | --- | --- | --- | --- |
| 143 | 132 | 141 | COC(=O)[C@@]1(C)CC[C@]2(C(=O)O[C@@H]3O[C@H](CO)[C@@H](O)[C@H](O)[C@H]3O)CC[C@]3(C)C(=CC[C@@H]4[C@@]5(C)C[C@H](O)[C@H](O[C@@H]6OC[C@@H](O)[C@H](O)[C@H]6O)[C@@](C)(CO)[C@@H]5CC[C@]43C)[C@@H]2C1 | 95.2 | > 121 | >121 | > 121 | >121 |
| 124 | 119 | 121 | COC(=O)[C@@]1(C)CC[C@]2(C(=O)O[C@@H]3O[C@H](CO)[C@@H](O)[C@H](O)[C@H]3O)CC[C@]3(C)C(=C[C@@H](O)[C@@H]4[C@@]5(C)C[C@H](O)[C@H](O[C@@H]6OC[C@@H](O[C@@H]7O[C@H](CO)[C@@H](O)[C@H](O)[C@H]7O)[C@H](O)[C@H]6O)[C@@](C)(CO)[C@@H]5CC[C@]43C)[C@@H]2C1 | 94 | > 100 | >100 | > 100 | >100 |
| 108 | 100 | 105 | COC(=O)[C@@]1(C)CC[C@]2(C(=O)O[C@@H]3O[C@H](CO)[C@@H](O)[C@H](O)[C@H]3O)CC[C@]3(C)C(=C[C@@H](OC)[C@@H]4[C@@]5(C)C[C@H](O)[C@H](O[C@@H]6OC[C@@H](O[C@@H]7O[C@H](CO)[C@@H](O)[C@H](O)[C@H]7O)[C@H](O)[C@H]6O)[C@@](C)(CO)[C@@H]5CC[C@]43C)[C@@H]2C1 | > 98.2 | > 98.2 | >98.2 | > 98.2 | >98.2 |
| 94 | 68 | 93 | COC(=O)[C@@]1(C)CC[C@]2(C(=O)O[C@@H]3O[C@H](CO)[C@@H](O)[C@H](O)[C@H]3O)CC[C@]3(C)C(=CC[C@@H]4[C@@]5(C)CC[C@H](O[C@@H]6OC[C@@H](O)[C@H](O[C@@H]7OC[C@@H](O)[C@H](O)[C@H]7O[C@@H]7O[C@H](CO)[C@@H](O)[C@H](O)[C@H]7O[C@@H]7O[C@@H](C)[C@H](O)[C@@H](O)[C@H]7O)[C@H]6O)[C@@](C)(CO)[C@@H]5CC[C@]43C)[C@@H]2C1 | > 89 | > 89 | >89 | > 89 | >89 |
| 123 | 129 | 124 | COC(=O)[C@@]1(C)CC[C@]2(C(=O)O[C@@H]3O[C@H](CO)[C@@H](O)[C@H](O)[C@H]3O)CC[C@]3(C)C(=CC[C@@H]4[C@@]5(C)C[C@H](O)[C@H](O[C@@H]6OC[C@@H](OC7O[C@H](CO)[C@@H](O)[C@H](O)[C@H]7O)[C@H](O)[C@H]6O)[C@@](C)(CO)[C@@H]5CC[C@]43C)[C@@H]2C1 (stereo partly specified) | > 101 | > 101 | >320 | > 101 | >1012 |
| 120 | 115 | 98 | COC(=O)[C@@]1(C)CC[C@]2(C(=O)O[C@@H]3O[C@H](CO)[C@@H](O)[C@H](O)[C@H]3O)CC[C@]3(C)C(=CC[C@@H]4[C@@]5(C)CC(=O)[C@H](O[C@@H]6OC[C@@H](O[C@@H]7O[C@H](CO)[C@@H](O)[C@H](O)[C@H]7O)[C@H](O)[C@H]6O)[C@@](C)(CO)[C@@H]5CC[C@]43C)[C@@H]2C1 | > 101 | > 101 | >101 | > 101 | >101 |
| 126 | 101 | 124 | COC(=O)[C@@]1(C)CC[C@]2(C(=O)O[C@@H]3O[C@H](CO)[C@@H](O)[C@H](O)[C@H]3O)CC[C@]3(C)C(=CC[C@@H]4[C@@]5(C)CC[C@H](O[C@@H]6OC[C@@H](OC7O[C@H](CO)[C@@H](O)[C@H](O)[C@H]7O)[C@H](O)[C@H]6O)[C@@](C)(CO)[C@@H]5CC[C@]43C)[C@@H]2C1 (stereo partly specified) | > 103 | > 103 | >103 | > 103 | >103 |
| 119 | 104 | 111 | COC(=O)[C@@]1(C)CC[C@]2(C(=O)O)CC[C@]3(C)C(=CC[C@@H]4[C@@]5(C)C[C@H](O)[C@H](O[C@@H]6OC[C@@H](OC7O[C@H](CO)[C@@H](O)[C@H](O)[C@H]7O)[C@H](O)[C@H]6O)[C@@](C)(CO)[C@@H]5CC[C@]43C)[C@@H]2C1 (stereo partly specified) | 117 | 102 | >383 | 7.1 | 661 |
| 155 | 135 | 119 | COC(=O)[C@@]1(C)CC[C@]2(C(=O)O[C@@H]3O[C@H](CO)[C@@H](O)[C@H](O)[C@H]3O)CC[C@]3(C)C(=CC(=O)[C@@H]4[C@@]5(C)C[C@H](O)[C@H](O[C@@H]6OC[C@@H](OC7O[C@H](CO)[C@@H](O)[C@H](O)[C@H]7O)[C@H](O)[C@H]6O)[C@@](C)(CO)[C@@H]5CC[C@]43C)[C@@H]2C1 (stereo partly specified) | > 98.8 | 97.4 | >98.8 | > 98.8 | >98.8 |
| 135 | 123 | 118 | COC(=O)[C@@]1(C)CC[C@]2(C(=O)O)CC[C@]3(C)C(=C[C@@H](OC)[C@@H]4[C@@]5(C)C[C@H](O)[C@H](O[C@@H]6OC[C@@H](O[C@@H]7O[C@H](CO)[C@@H](O)[C@H](O)[C@H]7O)[C@H](O)[C@H]6O)[C@@](C)(CO)[C@@H]5CC[C@]43C)[C@@H]2C1 | > 118 | > 118 | >118 | > 118 | >118 |
| 123 | 106 | 126 | COC(=O)[C@@]1(C)CC[C@]2(C(=O)O[C@@H]3O[C@H](CO)[C@@H](O)[C@H](O)[C@H]3O)CC[C@]3(C)C(=CC[C@@H]4[C@@]5(C)CC[C@H](O[C@@H]6OC[C@@H](O[C@@H]7O[C@H](CO)[C@@H](O)[C@H](O)[C@H]7O)[C@H](O)[C@H]6O[C@@H]6O[C@H](CO)[C@@H](O)[C@H](O)[C@H]6O)[C@@](C)(CO)[C@@H]5CC[C@]43C)[C@@H]2C1 | > 88.2 | > 88.2 | >88.2 | > 88.2 | >88.2 |
| 123 | 117 | 128 | COC(=O)[C@@]1(C)CC[C@]2(C(=O)O)CC[C@]3(C)C(=CC[C@@H]4[C@@]5(C)C[C@H](O)[C@H](O[C@@H]6OC[C@@H](O)[C@H](O)[C@H]6O)[C@@](C)(CO)[C@@H]5CC[C@]43C)[C@@H]2C1 [PHYTOLACCOSIDE B] | 68.9 | 74.7 | 253 | 36.2 | 265 |
